The values that follow come from paper PMC9029315 (RSC Advances, 2021).

In brackets after ≈: the same amount, converted by molar mass. Where two headings read alike, the source gives them in different places. Where only a bound is given, the exact number is not on record here.

Series [1] concerns M. tb H37Rv strain. Description: Anti-TB activity, microplate alamarBlue assay. The class given is cell-based, Mycobacterium tuberculosis. The settings on record: H37Rv MIC values converted to μM; for H37Rv, MIC: MABA; for MIC: Mycobacterium tuberculosis, H37RV, read-out: H37Rv, MIC, MABA. The gist of the method: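 Whole-cell M. tuberculosis H37Rv growth inhibition by microplate alamarBlue assay. MIC is the lowest concentration giving at least 90% reduction of bacterial growth, averaged over three individual measurements. It was then converted to molar units. Front-line anti-TB drugs served as positive controls.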
On the technique in general: The colour change of resazurin is a common sign of viable cells or microbes.

Series [2] has as its system KNS42 cells (paediatric GBM). Put plainly: KNS42 cell proliferation assay. Type of series: cell-based. The settings on record: Homo sapiens, KNS-42, 72 h, read-out: KNS42 prolif., IC50. A digest of the protocol: (§1)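 Human cells were kept at 37 °C, 5% CO2 with pen/strep in RPMI/10% FBS (KNS42, BT-12, BT-16), EMEM/10% FBS (DAOY) or DMEM/15% FBS (HFF1). Seeding was 2000 cells/well (KNS42 4000), followed by overnight attachment. Compound medium (0.5, 1, 2.5, 5, 7.5, 10) or 0.1% DMSO control was then applied for 72 h. MTT absorbance was read at 570/600 nm, background subtracted, and IC50 calculated.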

A further series concerns Vero cells. Description: Cytotoxicity against Vero cells. The class given is cell-based. The settings on record: SI = IC50(Vero)/MIC(H37Rv).
The subject of series [3] is M. tb H37Rv strain. The settings on record: cited from earlier work.
Series [4] has as its system BT12 cells (AT/RT). Description: BT12 cell viability assay. Type of series: cell-based. The settings on record: Homo sapiens, BT-12, 72 h, read-out: BT12 viability, IC50. The gist of the method:
(§2)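 Cultures were grown at 37 °C, 5% CO2 with pen/strep in RPMI/10% FBS (BT-12, BT-16), EMEM/10% FBS (DAOY) or DMEM/15% FBS (HFF1). Cells were plated at 2000 per well and incubated overnight. They were then exposed for 72 h to test compound (0.5–10, six levels) or 0.1% DMSO medium. PrestoBlue fluorescence was read at 560/590 nm, background removed, and IC50 derived.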

For series [5], the system named is BT12 cells (AT/RT). Description: BT12 cell proliferation assay. Type of series: cell-based. The settings on record: Homo sapiens, BT-12, 72 h, read-out: BT12 prolif., IC50. The gist of the method:
as §1

Series [6] concerns BT16 cells (AT/RT). Put plainly: BT16 cell viability assay. The class given is cell-based. The settings on record: Homo sapiens, BT-16, 72 h, read-out: BT16 viability, IC50. The gist of the method: as §2
For series [7], the system named is BT16 cells (AT/RT). Put plainly: BT16 cell proliferation assay. Type of series: cell-based. The settings on record: Homo sapiens, BT-16, 72 h, read-out: BT16 prolif., IC50. A digest of the protocol: as §1
The subject of series [8] is DAOY cells (medulloblastoma). Description: DAOY cell viability assay. The class given is cell-based. The settings on record: Homo sapiens, 72 h, read-out: DAOY viability, IC50. The gist of the method:
as §2

Series [9] relates to DAOY cells (medulloblastoma). Description: DAOY cell proliferation assay. The settings on record: Homo sapiens, 72 h, read-out: DAOY prolif., IC50. The class given is cell-based. A digest of the protocol: as §1
Series [10] concerns HFF1 non-neoplastic human fibroblasts. Put plainly: HFF1 cell viability assay. Type of series: cell-based. The settings on record: HFF-1, 72 h, read-out: HFF1 viability, IC50. A digest of the protocol:
as §2

For series [11] the test system is unchanged. Put plainly: HFF1 cell proliferation assay. The class given is cell-based. The settings on record: HFF-1, 72 h, read-out: HFF1 prolif., IC50. A digest of the protocol:
as §1

For series [12], the target named is cannabinoid receptor 2 (CB2). The settings on record: read-out: CB2 agonistic activity, EC50; cited from earlier work.
A further series deals with human THP-1 cells. The settings on record: cited from earlier work.
Series [13] has as its system carbonic anhydrase 9 (CA9) gene. Description: Transcriptional analysis of KNS42 cells, CA9 expression. The class given is cell-based, human. The settings on record: 10 μM, 72 hours, versus untreated, p < 0.01. The gist of the method: (§3)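 KNS42 cells in RPMI/10% FBS with pen/strep, 37 °C, 5% CO2, were treated with test compound at 10 for 72 h. Cells were PBS-washed, scraped and pelleted. RNA was TRIzol-extracted, resuspended in DEPC water and quantified by Qubit broad-range assay. Samples underwent DNBSEQ eukaryotic stranded transcriptome resequencing to determine differential expression.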

For series [14], the system named is spleen tyrosine kinase (SYK) gene. Description: Transcriptional analysis of KNS42 cells, SYK expression. The settings on record: 10 μM, 72 hours, versus untreated, p < 0.05. Type of series: cell-based, human. A digest of the protocol: as §3
A further series relates to KNS42 cells. Put plainly: Transcriptional analysis of KNS42 cells, differential gene expression. The class given is cell-based, human. The settings on record: 10 μM, 72 hours, fold change ≥ 8, P < 0.05. A digest of the protocol:
as §3

A further series relates to healthy cells. The settings on record: read-out: Cytotoxicity to healthy cells, IC50; cited from earlier work.

As a reminder, the MIC is the lowest concentration found to suppress growth. By IC50 is commonly meant the concentration that inhibits the measured activity by half. In the case of `O=C(NC(=O)c1cc2c(F)cc(F)cc2[nH]1)c1cccc(F)c1` [Compound 11a, 4,6-Difluoro-N-(3-fluorobenzoyl)-1H-indole-2-carboxamide], in the series on M. tb H37Rv strain [1], the “H37Rv, MIC” value was more than 101 µM and the MIC is more than 96 µM. In [2], the IC50 is more than 10 µM.
In the case of `CC(NC(=O)c1cc2ccc(Br)cc2[nH]1)C12CC3CC(CC(C3)C1)C2` (centres unmarked) [Compound 8f, N-(1-(Adamantan-1-yl)ethyl)-6-bromo-1H-indole-2-carboxamide], the minimal inhibitory concentration (MIC) in the series with M. tb H37Rv strain [1] was 0.62 µM (≈ 0.249 µg/mL). Moreover, the “SI (selectivity index)” value in the series with Vero cells is given as 64. For the same molecule, in series [2], the 50% inhibitory concentration (IC50) is more than 10 µM.
Regarding `COc1cccc2[nH]c(C(=O)NC(C)C34CC5CC(CC(C5)C3)C4)cc12` (centres unmarked) [Compound 8b, N-(1-(Adamantan-1-yl)ethyl)-4-methoxy-1H-indole-2-carboxamide], the half-maximal inhibitory concentration (IC50) in [2] was more than 10 µM.
For `CC(NC(=O)c1cc2ccccc2[nH]1)C12CC3CC(CC(C3)C1)C2` (centres unmarked) [Compound 8a, N-(1-(Adamantan-1-yl)ethyl)-1H-indole-2-carboxamide], the minimal inhibitory concentration (MIC) in the series on M. tb H37Rv strain [1] is 6.2 µM (≈ 2 µg/mL). In addition, in [2], the IC50 was more than 10 µM. Further, in the series on M. tb H37Rv strain [3], the “H37Rv, MIC” value was more than 15.5 µM.
Regarding `O=C(NC(=O)c1cc2c(F)cc(F)cc2[nH]1)c1cccc(Cl)c1` [Compound 11b, N-(3-Chlorobenzoyl)-4,6-difluoro-1H-indole-2-carboxamide], the “H37Rv, MIC” value with M. tb H37Rv strain [1] was more than 96 µM. For the same molecule, the IC50 in series [2] is more than 10 µM.
As for `O=C(NC12CC3CC(CC(C3)C1)C2)c1ccc(NC(=O)c2cc3c(F)cc(F)cc3[nH]2)cc1` [Compound 20, N-(4-((Adamantan-1-yl)carbamoyl)phenyl)-4,6-difluoro-1H-indole-2-carboxamide], in the series on M. tb H37Rv strain [1], the “H37Rv, MIC” value is more than 71 µM and the minimum inhibitory concentration (MIC) was more than 71 µM. Moreover, the IC50 in [2] was more than 10 µM.
In the case of `CC(NC(=O)c1cc2c(Cl)cc(Cl)cc2[nH]1)C12CC3CC(CC(C3)C1)C2` (centres unmarked) [Compound 8g, N-(1-(Adamantan-1-yl)ethyl)-4,6-dichloro-1H-indole-2-carboxamide], the minimal inhibitory concentration (MIC) in the series on M. tb H37Rv strain [1] came out at 0.32 µM (≈ 0.125 µg/mL). Further, the “SI (selectivity index)” value in the series on Vero cells is 128. In [2], the IC50 is more than 10 µM.
As for `O=C(NCc1ccccc1)c1cc2c(F)cc(F)cc2[nH]1` [Compound 9a, N-Benzyl-4,6-difluoro-1H-indole-2-carboxamide], the “H37Rv, MIC” value with M. tb H37Rv strain [1] was more than 112 µM. The minimal inhibitory concentration (MIC) in the series with M. tb H37Rv strain [1] was more than 112 µM. Further, the IC50 in series [2] was 9.85 µM; in the series with BT12 cells (AT/RT) [4], 0.89 µM; in the series with BT12 cells (AT/RT) [5] it was 7.44 µM; in the series with BT16 cells (AT/RT) [6], 1.81 µM; in the series with BT16 cells (AT/RT) [7], 6.06 µM; in series [8], more than 10 µM. The results for the half-maximal inhibitory concentration (IC50) in series [9], in series [10] and in [11] were more than 10 µM, 119 µM and 65 µM, respectively.
For `COc1ccc2[nH]c(C(=O)NC(C)C34CC5CC(CC(C5)C3)C4)cc2c1` (centres unmarked) [Compound 8c, N-(1-(Adamantan-1-yl)ethyl)-5-methoxy-1H-indole-2-carboxamide], in the series with M. tb H37Rv strain [1], the “H37Rv, MIC” value was 5.67 µM and the minimum inhibitory concentration (MIC) is less than 6 µM. The IC50 in [2] is more than 10 µM.
Turning to `CC[C@@H](CO)NCCN[C@@H](CC)CO` [EMB, ethambutol], in the series with M. tb H37Rv strain [3], the “H37Rv, MIC” value was 1 (ref. [6]) μg mL^−1.
Regarding `NNC(=O)c1ccncc1` [INH, isoniazid], the “H37Rv, MIC” value with M. tb H37Rv strain [3] is 0.04 (ref. [6]) μg mL^−1.
As for `O=C(c1cc2c(F)cc(F)cc2[nH]1)N1CCNCC1` [Compound 14, (4,6-Difluoro-1H-indol-2-yl)(piperazin-1-yl)methanone], in the series on M. tb H37Rv strain [1], the “H37Rv, MIC” value was more than 121 µM and the MIC is more than 121 µM. In [2], the IC50 is more than 10 µM.
As for `O=C(NNc1ccccc1)c1cc2c(F)cc(F)cc2[nH]1` [Compound 9b, 4,6-Difluoro-N′-phenyl-1H-indole-2-carbohydrazide], in the series on M. tb H37Rv strain [1], the “H37Rv, MIC” value was more than 111 µM and the MIC was more than 96 µM. For the same molecule, in series [2], the concentration for half-maximal inhibition (IC50) was more than 10 µM.
As for `CC(NC(=O)c1cc2c(F)cc(F)cc2[nH]1)C12CC3CC(CC(C3)C1)C2` (centres unmarked) [Compound 8h, N-(1-(Adamantan-1-yl)ethyl)-4,6-difluoro-1H-indole-2-carboxamide], the half-inhibitory concentration (IC50) in series [2] was more than 10 µM.
In general, EC50 refers to the concentration needed to bring the measured effect to its halfway point. Consider `O=C(NC12CC3CC(CC(C3)C1)C2)c1cc2ccccc2[nH]1` [Compound 3, N-(1-adamantyl)-indole-2-carboxamide], for which the 50% inhibitory concentration (IC50) in [2] is more than 10 µM. In addition, the concentration for a half-maximal effect (EC50) in series [12] was 0.98 µM. Also, the “Cytotoxicity against human THP-1 cells” value with human THP-1 cells is listed as “non-cytotoxic up to 50”.
For the molecule `O=C(c1cc2c(F)cc(F)cc2[nH]1)N1CCN(C(=O)C23CC4CC(CC(C4)C2)C3)CC1` [Compound 15, (Adamantan-1-yl)(4-(4,6-difluoro-1H-indole-2-carbonyl)piperazin-1-yl)methanone], the “H37Rv, MIC” value with M. tb H37Rv strain [1] was more than 75 µM. The IC50 was 6.62 µM in [2]; 3.16 µM in the series on BT12 cells (AT/RT) [4]; more than 10 µM with BT12 cells (AT/RT) [5]; 5.89 µM in the series on BT16 cells (AT/RT) [6]; more than 10 µM in the series on BT16 cells (AT/RT) [7]; more than 10 µM in series [8]. Also, the results for the IC50 in series [9], in series [10] and in series [11] were more than 10 µM, 19.4 µM and 17.4 µM, respectively. Further, the “Downregulation of CA9 expression” value in series [13] is on record as 15 fold. Also, in series [14], the “Downregulation of SYK expression” value amounted to 9 fold. The “Number of genes with downregulated expression” value in the series on KNS42 cells worked out at 9 genes.
As to `Cc1ccc2[nH]c(C(=O)NC(C)C34CC5CC(CC(C5)C3)C4)cc2c1` (centres unmarked) [Compound 8d, N-(1-(Adamantan-1-yl)ethyl)-5-methyl-1H-indole-2-carboxamide], in the series with M. tb H37Rv strain [1], the MIC was 2.97 µM (≈ 0.999 µg/mL). In addition, the concentration for half-maximal inhibition (IC50) in series [2] was more than 10 µM.
`CC(NC(=O)c1cc2cc(Cl)ccc2[nH]1)C12CC3CC(CC(C3)C1)C2` (centres unmarked) [Compound 8e, N-(1-(Adamantan-1-yl)ethyl)-5-chloro-1H-indole-2-carboxamide]: the half-inhibitory concentration (IC50) in [2] is more than 10 µM.
With `Cc1cc(C)c2cc(C(=O)NC34CC5CC(CC(C5)C3)C4)[nH]c2c1` [Compound 2, N-(1-adamantyl)-4,6-dimethylindole-2-carboxamide], the MIC in the series with M. tb H37Rv strain [3] was 0.012 µM (≈ 0.00387 µg/mL). Further, the IC50 with healthy cells was more than 200 µM.
